test system: E. coli BW25113 ΔtolC growth inhibition, OD615; assay: E. coli ΔtolC antibacterial growth inhibition – strain BW25113 ΔtolC::kan, dose response (AID 617)
In short: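 System: E. coli BW25113 ΔtolC::kan bacteria. Amount: 1:1000 diluted subculture inoculum. Medium: LB broth supplemented with kanamycin at 50 µg/mL. Compound dosing: serial dilution series of compound. Schedule: 20 h exposure at 37 °C. Detection: OD615. Measure: IC50 of bacterial growth inhibition. Benchmarks: chloramphenicol control, 30 µM final.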

Compound	IC50 [µM]
CCOC(=O)c1c(NS(=O)(=O)c2cccc(OC)c2)sc2c1CCC2	56.2
COc1ccccc1-c1nnc(SC/C(O)=C(\C#N)c2nc3ccccc3[nH]2)n1C1CCCCC1	10.2
N#Cc1nc(-c2ccc(OCc3ccccc3)cc2)oc1NCCCN1CCOCC1	25.9
O=C(C1CCCCC1)N1CCC(c2nc3c(nnn3Cc3c(F)cccc3Cl)c(=O)[nH]2)CC1	18.2
COc1ccc(-c2[nH]c(-c3cccc(OC)c3)nc2SCC(=O)NCc2ccco2)cc1	11.1
COc1ccc(S(=O)(=O)n2cnc3cc(C)c(C)cc32)cc1C	13.6
CO[C@@]1(NC(=O)Cc2cccs2)C(=O)N2C(C(=O)O)=C(COC(N)=O)CS[C@@H]21	2
N#C/C(=C\c1ccc[nH]1)Sc1nc2ccccc2s1	4.28
CC1=C(C(=O)OC(C)C)C(c2c[nH]c3ccccc23)n2ncnc2N1 (stereo not given)	6.11
N=c1c2c(n(Cc3ccc(Cl)cc3Cl)c3c1CCC3)CCCC2	6.15
O=C(c1cc(-c2ccccc2)on1)N1CCN(Cc2ccc3c(c2)OCO3)CC1	20.8
CCOC(=O)c1sc(NC(=O)CSc2n[nH]c(-c3ccccc3)n2)c(C#N)c1C	1.69
Cc1c(C(=O)OCCOc2ccccc2)[nH]c2c1C(=O)CCC2	3.86
CCn1nc(-c2ccccc2)nc2c(=O)n(C)c(=O)nc1-2	2.8
c1ccc(-c2cccc(-c3ccccn3)n2)nc1	19.4
COc1cccc(C(=O)Nc2nnc(-c3cccs3)o2)c1	3.87
Cc1cccc(Nc2nc(-c3ccccn3)cs2)n1	0.68
CC1=CC(C)(C)N(C(=O)c2ccc(F)cc2)c2cc3c(cc21)OCO3	12.7
Cn1cc(SCC(=O)Nc2nc3ccccc3s2)c2ccccc21	9.23
CCOc1ccc(NS(=O)(=O)c2ccc3[nH]cc(C(=O)NC(C)CC)c(=O)c3c2)cc1 (stereo not given)	11.1
Cc1cc(Nc2ccccc2)nc(-c2ccccc2O)n1	15.4
O=C(c1cccs1)N(Cc1nc2sc3c(c2c(=O)[nH]1)CCCC3)C1CCCC1	9.95
O=C(Nc1nnc(-c2ccc(F)cc2)o1)c1ccco1	16.3

Compound	IC50 [µM]
O=S(=O)(c1ccccc1)N1CCN(Cc2ccccc2C(F)(F)F)CC1	16.8
Fc1ccc(Cn2nnnc2C(c2cccs2)N2CCCCCC2)cc1 (stereo not given)	10.5
COC(=O)CSc1nc(N2CCCCC2)c2c(c1C#N)CCCC2	12.6
Cc1cccn2c(=O)c3cc(C(=O)NCc4ccco4)c(=N)n(CCc4ccccc4)c3nc12	43.1
O=c1ccsn1Cc1ccccc1	3.15
COc1ccc(-c2[nH]ncc2-c2cnn(-c3ccccc3)c2)c(O)c1	12.5
Cc1ccc2c(CC(=O)OCc3nc(N)nc(Nc4ccccc4C)n3)coc2c1	10
COC(=O)c1ccsc1NC(=O)CN1CCN(c2ccc(F)cc2)CC1	18.5
CCCc1ccc(Oc2cn[nH]c2-c2ccc(O)c(C)c2O)cc1	1.84
CCN(C(=O)c1ccc(C(C)(C)C)cc1)c1nnc(Cn2nnc3ccccc32)s1	47.5
O=C(NCc1ccco1)c1cnn2c1NC(c1ccc(Br)cc1)CC2C(F)(F)F (stereo not given)	12.8
CCn1c(C(=O)N2CCC(C(=O)NCCCSC3CCCCC3)CC2)cc2sccc21	6.22
O=C(Nc1cnn(Cc2ccc(Cl)cc2Cl)c1)c1noc2c1CCCC2	8.39
Cc1cc(NC(=O)C2CCCCC2)nc2c1c(=O)oc1ccccc12	11.5
O=C(c1ccccc1CCc1ccccc1)N1CCN(c2ccccn2)CC1	8.38
CCOc1ccc(OCCSc2nnnn2C2CCCCC2)cc1	14.5
O=C(c1ccc(COc2ccc(Cl)cc2)o1)N1CCN(Cc2ccc3c(c2)OCO3)CC1	5.35
CCOC(=O)c1cnc(-n2nc(C)cc2C)nc1NCc1ccccc1	0.68
CCOc1ccccc1N1CCN(Cc2ccc(Br)s2)CC1	26.6
COC(=O)c1[nH]c2ccccc2c1NC(=O)CN1CCN(c2cccc(OC)c2)C(C)C1 (stereo not given)	18.6
O=C1c2[nH]nc(-c3ccccc3O)c2C(c2cccc(Cl)c2)N1CC1CCCO1 (stereo not given)	4.35
O=C(NCC1CCCO1)c1sc(=S)n2c1[nH]c(=O)c1ccc(C(=O)N3CCCCC3)cc12 (stereo not given)	16.4

— PubChem BioAssay AID617 (SRMLSC, 2007)
